Screening results deposited in PubChem by Sanford-Burnham Center for Chemical Genomics.
Most compounds without a hit are left out; they make up all but 4.4% or so of the library.
NR3A LBD binder = modulates the human NR3A ligand-binding domain. NR3A LBD differential scanning fluorimetry, Tm shift; 0% = protein alone, 100% = glycine-bound protein. Tm shift relative to glycine control, % at 25 µM. actives 2.5% (n = 340,000);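 active means melting temperature shift of at least 10% of the positive control shift, at one fixed dose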
MPTP block = permeability transition pore inhibition | isolated mouse mitochondria, Ca2+ swelling absorbance, 30 min | actives 1.4% (n = 360,000) | AID 602449 | inhibition, % at 10 µM;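 active means inhibition of 50% or more, scaled per plate between neutral and stimulator controls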;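 further: 0% = DMSO wells given calcium and 100% = 1 mM EGTA wells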
EBI2 block = EBI2 (human) antagonism; P32249; EBI2 beta-arrestin recruitment, luminescence, 7a,25-OHC stimulated; inhibition, % at 5 µM; actives 0.81% (n = 360,000); in the data active means inhibition above about 38%;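 further: enzyme fragment complementation signal reports receptor beta-arrestin coupling in cells; 0% = agonist plus DMSO wells and 100% = wells without agonist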
Target sequence (P32249 whole entry, looked up, the tested form may be a part): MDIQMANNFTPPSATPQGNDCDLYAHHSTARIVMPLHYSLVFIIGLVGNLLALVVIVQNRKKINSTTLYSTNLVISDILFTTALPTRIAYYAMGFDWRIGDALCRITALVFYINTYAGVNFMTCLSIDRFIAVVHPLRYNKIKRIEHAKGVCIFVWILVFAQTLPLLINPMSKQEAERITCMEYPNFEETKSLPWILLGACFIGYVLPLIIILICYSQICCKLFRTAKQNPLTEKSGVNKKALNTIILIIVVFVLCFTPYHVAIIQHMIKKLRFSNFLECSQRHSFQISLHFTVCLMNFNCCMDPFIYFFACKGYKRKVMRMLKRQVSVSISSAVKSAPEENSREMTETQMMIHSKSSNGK
SENP1 inh = blocks the human SENP1 SUMO protease catalytic domain. AID 624204. actives 0.21% (n = 360,000). inhibition, % at 10 µM. recombinant SENP1 catalytic domain, CyPet-SUMO1-YPet FRET cleavage;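 active means inhibition at least 30% at 10 µM, raw YFP signal under a set limit, fluorescence ratio 0.5 to 1.5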;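 further: 0% = enzyme with DMSO and 100% = no enzyme wells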
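Material – human SENP1 catalytic domain · Input – SENP1 enzyme, 20 pM final · Compound dosing – single concentration of 10 µM compound, 0.5% DMSO final · Timing – enzyme reaction for 50 min at room temperature, dark · Measured by – FRET fluorescence in CFP and YFP emission channels · Control set – no-enzyme wells low, DMSO-plus-enzyme wells high control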
EBI2 conf = confirmation of human EBI2 receptor antagonists; shares compounds with EBI2 block; EBI2 beta-arrestin luminescence, 7a,25-OHC antagonism; inhibition, % at 5 µM; actives 29% (n = 2,400); AID 651997;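 active means inhibition of at least 50%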
EBI2 ag = counter-screen for EBI2 antagonists: EBI2 agonist activity. shares compounds with EBI2 block. EBI2-expressing cells, agonist mode, luminescence, 60 min; 0% vehicle, 100% 7α,25-dihydroxycholesterol control. activation, % at 5 µM. 2,400 tested, under 10 active. AID 652000;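 active means activation of at least 50%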
bGal counter = inhibits E. coli beta-galactosidase, counter-screen for EBI2 antagonists; shares compounds with EBI2 block; actives 1% (n = 2,400); purified beta-galactosidase, luminescent Galacton Star, 15 min; inhibition, % at 5 µM;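 active means replicate-average signal at least 3 plate SD below neutral wells, shown as high inhibition, flagging enzyme-inhibiting false positives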;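 further: 0% = DMSO wells with enzyme and 100% = wells lacking enzyme; higher means stronger loss of beta-gal luminescence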
* hit, by the source's call; nt = no result shown.

SMILES	NR3A LBD binder	MPTP block	EBI2 block	SENP1 inh	EBI2 conf	EBI2 ag	bGal counter
CCc1ccc(OCC(=O)NNC(=O)CSc2ncnc3sc(C)c(C)c23)cc1	-4	-1	70*	-5	35	2	3
CN(Cc1ccc(OC(F)F)cc1)C(=O)c1ccc(S(=O)(=O)N(C)c2ccccc2)cc1	4	-2	-9	0	nt	nt	nt
CC(C)(C)OC(=O)N(CCc1ccccc1)Cc1ccccc1OCc1cccc(NC(=O)/C=C/c2ccccc2)c1	1	-1	20	3	nt	nt	nt
CC(C)[C@H](NC(=O)OCc1ccccc1)C(=O)OCC(=O)NC1(C#N)CCCC1	-1	1	0	0	nt	nt	nt
COc1ccc(CCC(=O)N2CCN(S(=O)(=O)c3ccc(C)cc3)CC2)cc1	-1	0	49*	2	21	1	4
CN(C)C1(CNC(=O)c2cccc(S(=O)(=O)NCc3ccccc3)c2)CCCCC1	0	-1	-10	1	nt	nt	nt
CCOC(=O)c1sc2nc(C)c([N+](=O)[O-])c(COC)c2c1N	-2	2	0	1	nt	nt	nt
CCOc1ccc(N2CC(C(=O)Nc3ccc(S(=O)(=O)N4CCCC4)cc3)CC2=O)cc1 (centres undefined)	-1	-1	53*	-1	44	1	2
CCOc1ccccc1NC(=O)CN1CCC(NC(=O)Nc2ccccc2)CC1	-4	1	5	1	nt	nt	nt
Cc1cccc(Oc2nc3ccccn3c(=O)c2/C=C(\C#N)C(=O)NC2CCS(=O)(=O)C2)c1 (centres undefined)	0	0	45*	-134	53*	0	-18
CCOc1ccc(C(C(=O)NCC2CCCO2)N(C(=O)c2snc(C(N)=O)c2N)c2ccc3c(c2)OCCO3)cc1 (centres undefined)	-2	0	22	-13	nt	nt	nt
O=C(Nc1ccc([N+](=O)[O-])cc1)c1cccc([N+](=O)[O-])c1	nt	4	-1	1	nt	nt	nt
CC1=NN(c2nc(-c3ccccc3)cs2)C(=O)C1	1	-5	-9	1	nt	nt	nt
Cc1cc(F)ccc1S(=O)(=O)N1CCCOC1CNC(=O)C(=O)NCCCN1CCOCC1 (centres undefined)	-1	-1	-9	1	nt	nt	nt
Cc1cc(C(C)(C)C)oc1C(=O)N1CCN(C(=O)c2oc(C(C)(C)C)cc2C)CC1	-1	2	48*	-1	30	0	6
O=C(Nc1ccnc(-c2cccnc2)n1)c1ccc(Cl)c(Cl)c1	0	0	46*	1	7	1	3
CCOC(=O)/C(C#N)=C\c1ccc(OC)c(OC)c1	0	1	-3	1	nt	nt	nt
O=C(c1cc2cc(Cl)ccc2[nH]1)N1CCN(c2ccccn2)CC1	-1	1	80*	-1	67*	-2	-8
Cc1cc(C)c(S(=O)(=O)N2CCN(C(=O)CCOc3ccccc3C)CC2)c(C)c1	4	-3	81*	-1	46	2	8
CC(C)c1ccc(NC(=O)c2sccc2-n2cccc2)cc1	-27	4	3	1	nt	nt	nt
CCOc1ccc2oc(C(=O)Nc3cc(C)ccn3)c(C)c2c1	-4	0	43*	-7	10	-1	-10
CCOC(=O)CN1C(=O)N[C@@H](c2cccc(C(F)(F)F)c2)[C@@H](C(=O)OC)[C@H]1C	0	-1	-20	-1	nt	nt	nt
Fc1ccc(OCc2nn[nH]n2)c(F)c1	0	0	-2	0	nt	nt	nt
COc1cc(Br)c(CC(=O)NNC(=O)c2ccc(F)cc2)cc1OC	0	-1	1	6	nt	nt	nt
CN(C)c1ccc(NC(=O)c2sc(SCC(=O)Nc3nccs3)nc2N)cc1	-1	4	52*	7	33	2	9
CCOC(=O)C1CCN(C(=O)COc2cc(C)c(Br)cc2C)CC1	-2	-1	71*	1	37	0	-5
O=C(Nc1cnn(Cc2ccc(F)cc2)c1)C(c1ccccc1)c1ccccc1	20*	-23	73*	2	38	2	-1
Cn1cccc1-c1cc(C(=O)N/N=C/c2ccccc2Cl)[nH]n1	-15	-2	16	5	nt	nt	nt
CCOC(=O)C1CCN(C(=O)COc2ccc(Br)cc2)CC1	1	1	75*	-1	67*	0	-12
COc1ccccc1N1CCN(S(=O)(=O)c2ccc3nc(-c4ccccc4)[nH]c3c2)CC1	7	19	53*	1	32	1	5
